Assay outcomes as filed in PubChem.
AHR activator: AHR activators, primary screen, cell-based, luminescence, luciferase reporter, human. AHR-responsive luciferase reporter cells. activation, % at 5 µM. 2.5% of 320,000 active. AID 2796, 2010; in the data active means activation above about 47%
PolyA inh: polyadenylation inhibitors in yeast reporter cells, primary screen, luminescence, S. cerevisiae; S. cerevisiae SKY197-pL101 polyadenylation reporter, beta-gal luminescence; efflux-impaired pdr1/pdr3 knockout yeast; score 100 = 6 SD above DMSO; activity score, % at 12 µM; 0.02% of 300,000 active; AID 1875, 2009;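 active means lowest replicate activity score at least 50, where 100 means six control SD above control mean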;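 further: yeast exposed to compound for 9 h at 30 °C; higher score means more reporter readthrough which indicates perturbed polyadenylation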
APOBEC3G inh: APOBEC3G DNA deaminase inhibitors, primary screen, biochemical, fluorescence, single-stranded DNA substrate, uHTS | DNA dC->dU-editing enzyme APOBEC-3G (Homo sapiens), Q9HC16 | recombinant A3G, ssDNA deamination FAM/TAMRA fluorescence | inhibition, % at 20 µM | 0.28% of 330,000 active | AID 493012, 2011;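 active means inhibition of at least 40% at 20 µM, with no more than 30% in the related APOBEC3A deaminase screen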
Arr AP2 block: inhibitors of beta-arrestin/AP2 binding, primary screen, biochemical, GPCR trafficking, flow cytometry | 0.31% of 340,000 active | beta-arrestin 1 C-terminal peptide binding to AP2 beta2-adaptin appendage (human) | inhibition, % at 10 µM | FITC-arrestin peptide / GST-AP2 beads; AP2 beta2 appendage carries R879A mutation | AID 504490, 2011;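 active means inhibition above a set limit, near 3 SD of compounds lacking own fluorescence, cut at about 54% in these data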
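System: GST-AP2 R879A glutathione beads. Medium: PBS with 0.05% Tween 20 and 0.1% BSA. Also added: FITC-arrestin peptide, 50 nM. Incubation: 12 min plus 1 h, RT. Measured by: high-throughput flow cytometry of beads, ex 488, em 535 nm. Evaluation: percent drop in bead-associated FITC signal.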
APOBEC3A inh: APOBEC3A ssDNA deaminase inhibitors, primary screen, selectivity assay for APOBEC3G inhibitor project, biochemical, FAM/TAMRA oligo cleavage fluorescence; DNA dC->dU-editing enzyme APOBEC-3A (Homo sapiens), P31941; inhibition, % at 20 µM; recombinant A3A, FAM/TAMRA ssDNA deamination fluorescence; 0.41% of 330,000 active;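 active means at least 40% inhibition at 20 µM here, with at most 30% in a related deaminase screen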
Target sequence (P31941 whole entry, looked up): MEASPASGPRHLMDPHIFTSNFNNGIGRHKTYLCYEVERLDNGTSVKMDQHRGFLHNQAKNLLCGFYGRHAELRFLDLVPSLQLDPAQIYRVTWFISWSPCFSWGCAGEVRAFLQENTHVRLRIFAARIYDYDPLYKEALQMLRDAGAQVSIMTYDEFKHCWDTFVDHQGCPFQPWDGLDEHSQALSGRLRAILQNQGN
UCH37 inh: inhibitors of human UCH37 deubiquitinase, primary screen, biochemical, Ub-AMC cleavage, fluorescence. Ubiquitin carboxyl-terminal hydrolase isozyme L5 (Homo sapiens), Q9Y5K5. purified proteasome/UCH37. inhibition, % (test concentration not listed). 0.33% of 330,000 active;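 active means mean inhibition over replicate wells above about 20%, limit read from the data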
Target sequence (Q9Y5K5 whole entry, looked up): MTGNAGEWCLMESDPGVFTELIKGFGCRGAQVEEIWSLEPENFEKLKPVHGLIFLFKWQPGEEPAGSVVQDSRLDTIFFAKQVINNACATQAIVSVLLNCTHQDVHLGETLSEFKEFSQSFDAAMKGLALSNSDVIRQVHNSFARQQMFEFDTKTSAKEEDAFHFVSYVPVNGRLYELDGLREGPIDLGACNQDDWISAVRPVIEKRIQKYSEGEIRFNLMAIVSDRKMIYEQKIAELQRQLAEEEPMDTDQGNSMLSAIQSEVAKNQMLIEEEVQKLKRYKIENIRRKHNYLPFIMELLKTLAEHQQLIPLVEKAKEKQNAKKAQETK
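Material: human UCH37 enzyme supplied as purified proteasome complex. Measure: % inhibition of Ub-AMC cleavage fluorescence. Medium: pH 7.4 Tris-HCl (50 mM) with ovalbumin, ATP-MgCl2, DTT. Times: 30 min preincubation with enzyme, 25 min cleavage at room temperature. Detection: AMC fluorescence intensity at 355/460 nm.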
Hits are given with their value; . = inactive; ? = inconclusive; / = not tested or not shown. Only some compounds are listed: those with a hit (about 3.4% of all), similar ones and a draw of the others.

SMILES	AHR activator	PolyA inh	APOBEC3G inh	Arr AP2 block	APOBEC3A inh	UCH37 inh
COc1ccc(-c2csc(NC(=O)/C(N=Nc3ccccc3)=C(\C)O)n2)cc1	48.3	.	.	/	.	.
CC(C)(C)S(=O)(=O)N1C[C@@H]2CC/C=C\C/C(c3ccccc3)=C\2[C@H]1CCO	/	/	/	.	/	20
CCOC(=O)NN=Cc1sccc1C	/	/	/	/	/	.
Cc1cc(C)c(-c2cc(NC(=O)CSc3nncn3C)n(-c3ccccc3)n2)cc1C	64	.	.	.	.	.
CC(C)CCn1c(O)c(N=Nc2ccccn2)c2ccccc21	.	.	.	.	.	.
O=C(NNC(=O)c1csc(-c2cccnc2)n1)c1ccccc1	.	.	.	.	.	.
COc1cc(C=NNC(=O)c2ccncc2)ccc1OC(=O)c1ccccc1Cl	/	/	/	/	/	.
O=C(NN=Cc1c[nH]c2ccc(Br)cc12)c1ccn(Cc2ccc(Cl)cc2Cl)n1	/	/	/	/	/	.
COc1ccc(OC)c(C=NNc2nccs2)c1	/	/	/	/	/	.
O=C1CN(C(=O)c2ccc(Br)o2)C(c2ccccc2)c2cc(Cl)ccc2N1 (configuration not stated)	65.8	.	.	.	.	.
Cc1ccc(-n2c(-c3ccc(Cl)cc3)n[nH]c2=S)c(C)c1	.	.	.	.	.	.
Cc1ccc2nc(SCC(=O)Nc3cccc([N+](=O)[O-])c3)[nH]c2c1	89	.	.	.	.	.
Cn1cccc1CC(=O)NN=C/C(Cl)=C/c1ccccc1	/	/	/	/	/	.
O=C(Nc1cc(C(F)(F)F)ccc1Cl)c1ccncc1	.	.	.	.	.	.
O=C(NCc1cc2ccccc2[nH]1)c1ccccc1F	48	.	.	.	.	.
CCOc1cc(/C=C2\NC(=O)NC2=O)cc([N+](=O)[O-])c1O	.	.	.	.	.	21
CCC(C)c1ccc(O)c(NC(=O)c2cccnc2)c1 (configuration not stated)	60	?	.	.	.	.
Cc1ccc(C(=O)Nc2cccc(-c3cnc4ccccc4n3)c2)cc1	.	.	.	.	.	.
O=C1OC(c2cc(Br)c(O)c(Br)c2)c2ccccc21 (configuration not stated)	/	/	/	.	/	.
CCOC(=O)c1c(C)[nH]c(C)c1C(=O)CSc1ncccn1	78	.	.	.	.	.
COc1cc(OC)cc(C(=O)Nc2cccc3cccnc23)c1	50.3	.	.	.	.	.
CCn1c(C)csc1=NC(=O)c1ccccc1	61	.	.	.	.	.
CCOC(=O)c1[nH]c2c(c1C)C(=O)CC(c1ccco1)C2 (configuration not stated)	.	.	.	.	.	.
COc1ccc(C(=S)N2CCN(c3cccc(Cl)c3)CC2)c(OC)c1	.	.	.	.	.	.
Nc1ccccc1-c1nc2ccccc2s1	57	.	.	.	.	.
SMILES	AHR activator	PolyA inh	APOBEC3G inh	Arr AP2 block	APOBEC3A inh	UCH37 inh
CC(=NNC(=O)c1ccccc1Br)c1ccc(N2CCOCC2)cc1	/	/	/	/	/	.
CC(=O)Nc1ccc(C(=O)CSc2cc(C)c3cccc(C)c3n2)cc1	66	.	.	.	.	.
CCn1c(O)c(/C=C2\C=NN=C2c2ccccc2)sc1=S	.	.	.	.	.	.
Cc1ccc(-c2[nH]ncc2C(=O)c2cccc(F)c2)c(O)c1	.	.	.	.	.	.
O=C(NC(=S)Nc1cc([N+](=O)[O-])ccc1O)c1ccc2c(c1)OCO2	71	.	.	.	.	.
Cc1ccc2nc(SCC(=O)Nc3ccc(C(N)=O)cc3)[nH]c2c1	.	.	.	.	.	.
CCOc1cc(CNc2ccc3cn[nH]c3c2)ccc1OC	53.3	.	.	.	.	.
CCc1cc2cc3c(cc2nc1SCC(=O)N1CCN(C(=O)c2ccco2)CC1)OCO3	.	.	.	.	.	.
Cc1ccc2c(c1)-c1cc(C)nn1C(c1ccc3c(c1)OCO3)N2 (configuration not stated)	94.4	.	.	.	.	.
Cc1nc2ccc(NC(=O)c3ccccc3)cc2s1	.	.	.	.	.	.
COc1ccc(S(=O)(=O)Nc2c(O)ccc3ccccc23)cc1OC	61	.	.	.	.	.
CN1CCN(/N=C/c2c3ccccc3c(Cl)c3ccccc23)CC1	57	.	.	.	.	/
COc1ccccc1C(=O)ON=C(c1ccncc1)c1ccc([N+](=O)[O-])cc1	/	/	/	/	/	.
COc1ccc2cc(C=NNC(=O)c3c(Cl)cnn3C)c(Cl)nc2c1	/	/	/	/	/	.
c1ccc(-c2nnc(-c3ccccn3)s2)nc1	65	.	.	.	.	.
COc1cccc(-c2nnc(NC(=O)c3ccco3)s2)c1	.	.	.	.	.	.
O=C(NN=Cc1ccc(F)cc1)c1cc(-c2ccccn2)nc2ccccc12	/	/	/	/	/	.
CC(=O)c1nc2ccccc2n1CCc1ccccc1	55	.	.	.	.	.
CCNC(=O)CC(C)=NNC(=O)C(=O)Nc1ccc(CC)cc1	/	/	/	/	/	.
Cc1[nH][nH]c(=O)c1C(c1ccc(-c2ccccc2C(=O)O)o1)c1c(C)[nH][nH]c1=O	.	.	/	.	/	24
CC(C)NC(=O)C(Cc1ccccc1)N1C(=O)c2ccccc2C1=O (configuration not stated)	55	.	.	.	.	.
COc1cc(NS(=O)(=O)c2ccc(NC(=S)NC(=O)c3ccco3)cc2)nc(OC)n1	.	.	.	.	.	.
O=C(CSc1nnnn1CCCO)Nc1ccc2c(c1)OCO2	55	.	.	.	.	.
Cc1[nH]c2ccccc2c1/C=N/Nc1ccccn1	/	.	/	/	/	/
O=C(NNC(=S)Nc1ccc(Cl)cc1)c1ccccc1OC(F)F	104	.	.	.	.	.
SMILES	AHR activator	PolyA inh	APOBEC3G inh	Arr AP2 block	APOBEC3A inh	UCH37 inh
Cc1nn(-c2ccccc2)c2nc(-c3ccncc3)cc(C(=O)NCc3ccco3)c12	65	.	.	.	.	.
CCOc1cc2nc(-c3ccc(OC)c(OC)c3)nc(N3CCOCC3)c2cc1OC	.	.	.	/	.	.
Clc1ccc(OCCn2ccnc2)c2ccccc12	74	.	.	.	.	.
O=C(Nc1nc2c(F)cc(F)cc2s1)C1CC(=O)N(Cc2ccco2)C1 (configuration not stated)	59.9	.	.	.	.	.
CC(=O)c1c(C)[nH]c(C(=O)NC2=NCCS2)c1C	75	.	.	.	.	.
COc1cc(C=NNc2nc3ccccc3[nH]2)cc(Br)c1OCC(=O)N(C)C	/	/	/	/	/	.
